Experimental findings from ChEMBL document CHEMBL4257503, “N-Acetyl-3-aminopyrazoles block the non-canonical NF-kB cascade by selectively inhibiting NIK” (Medchemcomm, 2018) are described below.

The pIC50 is the IC50 on a negative log10 scale, so that one unit is a factor of ten. What is called inhibition is the share of the control response that was lost under treatment.

Each structure is given as a SMILES string. pIC50: −log10 of the molar value. Calls of active or inactive are those of the source. The calls are words filed in the database; no cut-off is given here.

A short description of series [1]: Cytotoxicity against human EJM cells assessed as cell viability at 25 uM after 6 hrs by CellTiter Glo luminescent assay relative to control. The settings on record: read-out: Activity. Format: cell-based. In outline:
(§1)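 Cells seeded at 5 x 10^3 per well and exposed for 6 h to the compound (10, 25, 50 or 100 µM) or to DMSO vehicle. Viability was read as intracellular ATP by CellTiter Glo luminescence.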
A general note: In ATP-based viability assays light output follows the ATP content of the culture.

For series [2], the target named is Casein kinase II subunit alpha (Homo sapiens, UniProt P68400). Kind of series: Inhibition of CK2-alpha1 (unknown origin).
Casein kinase II subunit alpha, sequence (P68400 whole entry): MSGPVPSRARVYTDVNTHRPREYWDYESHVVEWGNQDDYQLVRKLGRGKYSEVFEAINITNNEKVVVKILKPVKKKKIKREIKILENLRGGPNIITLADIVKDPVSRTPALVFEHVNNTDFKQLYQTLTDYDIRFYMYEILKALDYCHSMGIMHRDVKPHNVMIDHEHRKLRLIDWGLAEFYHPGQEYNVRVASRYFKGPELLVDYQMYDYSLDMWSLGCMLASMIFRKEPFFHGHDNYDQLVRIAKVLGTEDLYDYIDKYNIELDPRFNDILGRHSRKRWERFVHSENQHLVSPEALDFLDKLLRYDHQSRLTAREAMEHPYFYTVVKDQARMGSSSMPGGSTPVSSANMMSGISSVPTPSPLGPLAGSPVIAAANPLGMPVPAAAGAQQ
Series [3] addresses Interleukin-1 receptor-associated kinase 4 (Homo sapiens, UniProt Q9NWZ3). Kind of series: Inhibition of untagged IRAK4 (unknown origin).
Series [4] has as its target Mitogen-activated protein kinase kinase kinase 8 (Homo sapiens, UniProt P41279). Kind of series: Inhibition of COT (unknown origin).
In series [5] the target is Mitogen-activated protein kinase 14 (Homo sapiens, UniProt Q16539). Kind of series: Inhibition of p38-alpha (unknown origin).
In another series the target is Insulin receptor (Homo sapiens, UniProt P06213). Kind of series: Inhibition of INSR (unknown origin).
Insulin receptor, sequence (P06213 28-758 limits assumed): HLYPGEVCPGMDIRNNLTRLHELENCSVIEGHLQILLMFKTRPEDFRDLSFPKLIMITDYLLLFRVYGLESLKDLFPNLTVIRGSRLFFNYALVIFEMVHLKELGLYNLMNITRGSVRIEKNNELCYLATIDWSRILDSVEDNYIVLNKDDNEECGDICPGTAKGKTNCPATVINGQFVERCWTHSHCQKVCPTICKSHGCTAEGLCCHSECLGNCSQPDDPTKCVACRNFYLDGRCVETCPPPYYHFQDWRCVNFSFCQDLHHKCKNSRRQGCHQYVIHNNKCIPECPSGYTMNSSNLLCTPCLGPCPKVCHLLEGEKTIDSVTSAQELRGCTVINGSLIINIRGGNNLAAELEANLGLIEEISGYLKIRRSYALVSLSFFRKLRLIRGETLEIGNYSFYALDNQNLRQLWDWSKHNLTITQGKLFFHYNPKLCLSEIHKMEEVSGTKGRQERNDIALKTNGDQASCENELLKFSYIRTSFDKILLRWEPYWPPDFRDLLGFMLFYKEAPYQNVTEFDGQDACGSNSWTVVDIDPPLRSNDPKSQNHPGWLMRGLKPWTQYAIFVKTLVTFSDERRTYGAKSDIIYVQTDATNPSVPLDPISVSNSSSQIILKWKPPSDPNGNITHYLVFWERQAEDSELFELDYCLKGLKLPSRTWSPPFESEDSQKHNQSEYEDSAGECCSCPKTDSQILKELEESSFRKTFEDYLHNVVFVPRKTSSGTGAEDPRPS
Insulin receptor, sequence (P06213 763-1382 limits assumed): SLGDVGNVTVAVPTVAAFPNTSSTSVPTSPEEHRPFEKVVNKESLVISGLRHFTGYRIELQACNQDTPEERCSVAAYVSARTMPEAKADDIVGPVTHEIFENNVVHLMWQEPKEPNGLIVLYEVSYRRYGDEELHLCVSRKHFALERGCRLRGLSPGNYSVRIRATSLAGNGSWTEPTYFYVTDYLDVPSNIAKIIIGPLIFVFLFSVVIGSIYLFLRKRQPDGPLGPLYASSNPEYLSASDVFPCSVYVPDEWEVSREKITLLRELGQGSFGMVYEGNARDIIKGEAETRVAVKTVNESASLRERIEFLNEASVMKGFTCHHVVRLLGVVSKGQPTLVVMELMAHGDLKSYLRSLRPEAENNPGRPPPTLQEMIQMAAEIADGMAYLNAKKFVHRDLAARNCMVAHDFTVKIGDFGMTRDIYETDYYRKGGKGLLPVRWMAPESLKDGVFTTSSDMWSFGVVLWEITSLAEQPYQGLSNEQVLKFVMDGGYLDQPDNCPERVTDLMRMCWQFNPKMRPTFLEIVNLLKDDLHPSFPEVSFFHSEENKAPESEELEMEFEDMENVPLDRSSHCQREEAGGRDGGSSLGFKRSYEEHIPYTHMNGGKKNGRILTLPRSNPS
Series [6] addresses Serine/threonine-protein kinase Nek6 (Homo sapiens, UniProt Q9HC98). Kind of series: Inhibition of NEK6 (unknown origin).
Series [7] can be described thus: Stability in human liver microsomes at 1 uM in presence of NADPH cofactor. It counts as ADME, microsome. The settings on record: read-out: Stability. (In general: Microsomes from liver hold many membrane-bound enzymes, among them those of drug oxidation.)
Series [8] has as its target Mitogen-activated protein kinase kinase kinase 11 (Homo sapiens, UniProt Q16584). Kind of series: Inhibition of MAP3K11 (unknown origin).
Series [9] deals with Mitogen-activated protein kinase kinase kinase 14 (Homo sapiens), Q99558 [S549D]. Kind of series: Inhibition of human NIK kinase domain S549D mutant.
The target of series [10] is T1, Inhibitor of nuclear factor kappa-B kinase subunit beta (Homo sapiens, UniProt O14920).
T1 sequence (O14920 whole entry): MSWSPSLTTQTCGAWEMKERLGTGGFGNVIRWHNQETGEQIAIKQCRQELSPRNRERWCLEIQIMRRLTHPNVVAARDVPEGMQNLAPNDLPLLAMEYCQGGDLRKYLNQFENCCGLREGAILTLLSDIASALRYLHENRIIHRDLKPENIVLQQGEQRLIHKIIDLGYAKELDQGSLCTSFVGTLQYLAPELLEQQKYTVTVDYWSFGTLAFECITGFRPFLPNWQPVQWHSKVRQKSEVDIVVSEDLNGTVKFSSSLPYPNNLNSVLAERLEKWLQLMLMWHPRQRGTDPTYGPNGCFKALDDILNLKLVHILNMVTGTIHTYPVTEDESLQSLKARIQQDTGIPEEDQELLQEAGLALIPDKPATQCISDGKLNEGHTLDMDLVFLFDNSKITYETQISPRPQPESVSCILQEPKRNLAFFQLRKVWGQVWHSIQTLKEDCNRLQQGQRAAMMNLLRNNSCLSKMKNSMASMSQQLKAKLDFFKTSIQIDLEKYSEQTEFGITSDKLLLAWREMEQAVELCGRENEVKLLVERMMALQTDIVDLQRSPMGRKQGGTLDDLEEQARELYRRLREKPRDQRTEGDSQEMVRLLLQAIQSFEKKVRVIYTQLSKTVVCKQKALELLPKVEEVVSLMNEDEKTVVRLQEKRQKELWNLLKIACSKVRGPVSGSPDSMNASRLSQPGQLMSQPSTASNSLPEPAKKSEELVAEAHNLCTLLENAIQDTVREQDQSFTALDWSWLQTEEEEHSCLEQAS
Kind of series: Inhibition of recombinant human full-length N-terminal GST-fused/His6-tagged IKKbeta (M1 to S756 residues) expressed in Sf9 insect cells using ERLLDDRHDSGLDSMKDEE peptide as substrate measured after 60 mins by ADP-Glo kinase assay. A general note: In ADP-Glo the light output rises with the ADP produced.

The target of series [11] is Cyclin-Y/Cyclin-dependent kinase 16 (Homo sapiens, UniProt Q00536). Kind of series: Inhibition of PCTAIRE1/cyclinY (unknown origin). It counts as protein-complex assay.
The target of series [12] is Mitogen-activated protein kinase kinase kinase kinase 2 (Homo sapiens, UniProt Q12851). Kind of series: Inhibition of MAP4K2 (unknown origin).
Mitogen-activated protein kinase kinase kinase kinase 2, sequence (Q12851 whole entry): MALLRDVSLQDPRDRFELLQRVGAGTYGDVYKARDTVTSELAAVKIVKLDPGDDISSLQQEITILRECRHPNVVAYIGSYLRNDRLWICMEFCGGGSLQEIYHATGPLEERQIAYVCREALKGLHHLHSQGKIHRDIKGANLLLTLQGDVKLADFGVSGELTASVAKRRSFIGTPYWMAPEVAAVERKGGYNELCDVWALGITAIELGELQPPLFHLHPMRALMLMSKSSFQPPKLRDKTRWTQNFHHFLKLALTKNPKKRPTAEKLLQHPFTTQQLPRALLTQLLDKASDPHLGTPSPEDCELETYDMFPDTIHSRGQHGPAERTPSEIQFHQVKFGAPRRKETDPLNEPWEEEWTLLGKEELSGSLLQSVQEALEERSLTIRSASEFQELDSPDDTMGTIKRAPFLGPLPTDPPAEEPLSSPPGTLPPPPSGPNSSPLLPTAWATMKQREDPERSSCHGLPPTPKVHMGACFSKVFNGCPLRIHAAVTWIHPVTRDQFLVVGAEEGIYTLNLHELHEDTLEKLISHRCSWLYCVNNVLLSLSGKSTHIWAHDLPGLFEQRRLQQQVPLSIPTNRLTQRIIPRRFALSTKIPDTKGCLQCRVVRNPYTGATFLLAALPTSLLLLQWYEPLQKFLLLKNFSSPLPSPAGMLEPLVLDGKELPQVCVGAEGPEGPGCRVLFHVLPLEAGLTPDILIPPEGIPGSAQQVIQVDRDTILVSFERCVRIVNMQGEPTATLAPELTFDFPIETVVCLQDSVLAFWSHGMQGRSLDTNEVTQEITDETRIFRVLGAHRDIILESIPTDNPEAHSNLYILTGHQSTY
Series [13] addresses Tyrosine-protein kinase JAK1 (Homo sapiens, UniProt P23458). Kind of series: Inhibition of JAK1 (unknown origin).
A short description of series [14]: Cytotoxicity against human MDA-MB-231 cells assessed as cell viability at 100 uM after 6 hrs by CellTiter Glo luminescent assay relative to control. It counts as cell-based. The conditions noted are these: read-out: Activity. In outline:
as §1

Series [15] concerns the target Mitogen-activated protein kinase kinase kinase 14 (Homo sapiens, UniProt Q99558). Kind of series: Inhibition of NIK-induced NFkappaB activation in human EJM cells at 25 uM after 6 hrs by dual luciferase reporter gene assay relative to control. Format: cell-based. The method in brief: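 Cells were nucleofected with the pGL4.32 NF-κB-RE firefly luciferase and pGL4.74 TK-Renilla plasmids (3 µg, 10:1 ratio) and cultured for 24 h at 37 °C. Compound (10, 25, 50 or 100 µM) was then added for 6 h. Firefly luminescence was normalised to Renilla from the same sample and expressed as % of vehicle control. Means ± SD of three independent experiments.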

The target in series [16] is Death-associated protein kinase 1 (Homo sapiens, UniProt P53355). Kind of series: Inhibition of DAPK1 (unknown origin).
Series [17] deals with Receptor-type tyrosine-protein kinase FLT3 (Homo sapiens, UniProt P36888). Kind of series: Inhibition of wild-type FLT3 (unknown origin).
In series [18] the target is Serine/threonine-protein kinase mTOR (Homo sapiens, UniProt P42345). Kind of series: Inhibition of mTOR (unknown origin).
In series [19] the target is Casein kinase I isoform alpha (Homo sapiens, UniProt P48729). Kind of series: Inhibition of CK1-alpha1 (unknown origin).
Casein kinase I isoform alpha, sequence (P48729 whole entry, canonical isoform): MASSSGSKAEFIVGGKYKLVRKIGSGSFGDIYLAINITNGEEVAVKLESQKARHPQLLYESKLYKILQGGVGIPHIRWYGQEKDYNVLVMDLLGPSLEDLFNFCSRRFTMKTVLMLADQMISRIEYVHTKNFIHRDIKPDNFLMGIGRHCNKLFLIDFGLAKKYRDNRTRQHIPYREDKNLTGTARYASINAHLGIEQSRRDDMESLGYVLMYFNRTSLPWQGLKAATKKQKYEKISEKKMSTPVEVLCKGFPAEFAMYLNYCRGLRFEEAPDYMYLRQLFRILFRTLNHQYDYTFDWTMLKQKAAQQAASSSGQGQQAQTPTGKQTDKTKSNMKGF
Series [20] addresses Fibroblast growth factor receptor 1 (Homo sapiens, UniProt P11362). Kind of series: Inhibition of wild-type FGFR1 (unknown origin).
In series [21] the target is Calcium/calmodulin-dependent protein kinase kinase 1 (Homo sapiens, UniProt Q8N5S9). Kind of series: Inhibition of CAMKK1 (unknown origin).

Serine/threonine-protein kinase Nek6, sequence (Q9HC98 whole entry): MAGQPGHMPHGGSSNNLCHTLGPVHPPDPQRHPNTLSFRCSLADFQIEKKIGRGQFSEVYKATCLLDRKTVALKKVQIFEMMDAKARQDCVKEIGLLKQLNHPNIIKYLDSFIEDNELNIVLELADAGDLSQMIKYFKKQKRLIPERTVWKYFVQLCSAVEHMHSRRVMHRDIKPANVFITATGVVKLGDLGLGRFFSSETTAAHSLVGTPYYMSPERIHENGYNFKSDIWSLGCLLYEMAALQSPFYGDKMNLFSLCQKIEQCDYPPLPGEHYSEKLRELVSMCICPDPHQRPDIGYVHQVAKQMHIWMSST
Fibroblast growth factor receptor 1, sequence (P11362 whole entry): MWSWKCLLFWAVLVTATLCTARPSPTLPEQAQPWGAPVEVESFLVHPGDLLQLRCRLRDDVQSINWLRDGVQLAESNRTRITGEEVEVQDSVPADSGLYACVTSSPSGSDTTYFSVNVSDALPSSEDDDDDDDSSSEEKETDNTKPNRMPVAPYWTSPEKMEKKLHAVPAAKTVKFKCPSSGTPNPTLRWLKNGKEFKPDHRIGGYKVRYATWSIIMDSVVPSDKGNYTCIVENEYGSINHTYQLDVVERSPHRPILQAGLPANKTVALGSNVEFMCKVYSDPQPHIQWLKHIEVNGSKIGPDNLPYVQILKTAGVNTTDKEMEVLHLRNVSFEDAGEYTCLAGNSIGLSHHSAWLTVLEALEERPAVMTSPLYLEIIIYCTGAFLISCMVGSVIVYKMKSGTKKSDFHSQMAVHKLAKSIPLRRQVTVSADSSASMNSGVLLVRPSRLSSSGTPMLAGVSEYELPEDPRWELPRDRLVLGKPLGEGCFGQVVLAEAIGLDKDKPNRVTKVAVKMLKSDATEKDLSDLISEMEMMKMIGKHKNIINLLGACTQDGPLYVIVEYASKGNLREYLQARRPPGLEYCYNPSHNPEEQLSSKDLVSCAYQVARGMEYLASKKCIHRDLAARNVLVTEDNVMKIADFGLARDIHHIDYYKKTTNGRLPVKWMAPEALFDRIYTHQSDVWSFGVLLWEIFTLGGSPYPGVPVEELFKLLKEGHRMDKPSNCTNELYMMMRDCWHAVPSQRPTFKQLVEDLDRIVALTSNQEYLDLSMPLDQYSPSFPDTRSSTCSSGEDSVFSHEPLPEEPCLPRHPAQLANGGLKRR
Mitogen-activated protein kinase kinase kinase 11, sequence (Q16584 whole entry, the tested form may be a part): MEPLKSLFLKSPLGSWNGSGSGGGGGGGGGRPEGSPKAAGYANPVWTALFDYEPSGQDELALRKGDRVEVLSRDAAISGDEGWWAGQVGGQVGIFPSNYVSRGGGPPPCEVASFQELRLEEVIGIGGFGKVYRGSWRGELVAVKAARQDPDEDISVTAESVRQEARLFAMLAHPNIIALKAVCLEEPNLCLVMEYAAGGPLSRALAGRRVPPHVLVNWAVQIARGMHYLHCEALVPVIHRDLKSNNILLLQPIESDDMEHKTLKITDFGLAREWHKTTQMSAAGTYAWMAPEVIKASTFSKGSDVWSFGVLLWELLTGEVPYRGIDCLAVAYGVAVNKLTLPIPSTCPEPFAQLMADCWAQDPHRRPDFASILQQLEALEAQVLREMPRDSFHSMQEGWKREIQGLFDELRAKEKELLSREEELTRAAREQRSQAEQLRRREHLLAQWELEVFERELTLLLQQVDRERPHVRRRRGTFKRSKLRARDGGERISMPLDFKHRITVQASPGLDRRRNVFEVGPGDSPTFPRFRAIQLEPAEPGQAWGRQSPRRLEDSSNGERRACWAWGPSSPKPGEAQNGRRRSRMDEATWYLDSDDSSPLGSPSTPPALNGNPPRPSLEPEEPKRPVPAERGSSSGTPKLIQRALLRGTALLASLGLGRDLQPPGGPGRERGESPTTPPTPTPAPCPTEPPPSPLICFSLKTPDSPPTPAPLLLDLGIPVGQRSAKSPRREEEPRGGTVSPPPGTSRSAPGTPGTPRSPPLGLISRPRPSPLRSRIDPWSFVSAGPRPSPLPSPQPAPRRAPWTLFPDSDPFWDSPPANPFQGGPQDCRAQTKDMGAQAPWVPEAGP

For the molecule `CC(=O)n1nc(C)c(-c2ccc(Cl)c(Cl)c2)c1N`, the viability at 6 h, 25 µM in series [1] is at least 80%. In addition, the pIC50 (in series [2]; in series [3]; in [4]; in series [5]; on Insulin receptor; in series [6]) was below 4.00 in each case. In addition, the pIC50 in [8], in series [10], in series [11], in [12], in series [13] and in [16] was below 4.00 throughout. Further, the pIC50 in series [17], in series [18], in series [19], in series [20] and in series [21] was below 4.00 throughout. For the same molecule, the remaining at 1 µM in series [7] is 1%. The inhibition result in series [9] was “inactive”. The viability at 6 h, 100 µM in [14] is at least 80%. The inhibition in series [15] was 83.4%.
